Experimental data taken from ChEMBL document CHEMBL2424550, “Discovery of cyclic sulfoxide hydroxyethylamines as potent and selective β-site APP-cleaving enzyme 1 (BACE1) inhibitors: structure based design and in vivo reduction of amyloid β-peptides” (Bioorg Med Chem Lett, 2013).

Test system: Brain
Assay: Drug level in APP51/16 transgenic male mouse brain at 60 umol/kg, po after 4 hrs
Assay type: ADME, organism-based
Settings: in vivo
Outline: (§1)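 Inhibitor given orally to APP51/16 transgenic mice as a suspension in water with 2% cremophor; ritonavir (12.5 mg/kg po, 0.5 h before inhibitor) where noted. Blood concentration (nmol/mL) and brain concentration (nmol/g) determined 4 h after dosing.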

| SMILES | Drug uptake [nmol/g] |
| --- | --- |
| CC(C)(C)c1cccc(CN[C@H]2C[S@+]([O-])C[C@@H](Cc3cc(F)c(N)c(OCC(F)(F)F)c3)[C@@H]2O)c1 | 0.4 |

Test system: Brain
Assay: Drug level in APP51/16 transgenic male mouse brain at 100 umol/kg, po after 4 hrs
Assay type: ADME, organism-based
Settings: in vivo
Outline: as §1

| SMILES | Drug uptake [nmol/g] |
| --- | --- |
| CC(C)(C)c1cccc(CN[C@H]2C[S@+]([O-])C[C@@H](Cc3cc(F)c(N)c(OCC(F)(F)F)c3)[C@@H]2O)c1 | 0.7 |

Test system: Brain
Assay: Drug level in APP51/16 transgenic male mouse brain at 180 umol/kg, po after 4 hrs
Assay type: ADME, organism-based
Settings: in vivo
Outline: as §1

| SMILES | Drug uptake [nmol/g] |
| --- | --- |
| CC(C)(C)c1cccc(CN[C@H]2C[S@+]([O-])C[C@@H](Cc3cc(F)c(N)c(OC(C(F)(F)F)C(F)(F)F)c3)[C@@H]2O)c1 | 0.8 |
| CC(C)(C)c1cccc(CN[C@H]2C[S@+]([O-])C[C@@H](Cc3cc(F)c(N)c(OCC(F)(F)F)c3)[C@@H]2O)c1 | 1.3 |

Test system: not listed separately
Assay: Drug level in APP51/16 transgenic male mouse blood at 100 umol/kg, po after 4 hrs
Assay type: ADME, organism-based
Settings: whole blood, read-out: Drug uptake
Outline: as §1

| SMILES | concentration at 4 h [nM] |
| --- | --- |
| CC(C)(C)c1cccc(CN[C@H]2C[S@+]([O-])C[C@@H](Cc3cc(F)c(N)c(OCC(F)(F)F)c3)[C@@H]2O)c1 | 2600 |

Test system: not listed separately
Assay: Drug level in APP51/16 transgenic male mouse blood at 60 umol/kg, po after 4 hrs
Assay type: ADME, organism-based
Settings: whole blood, read-out: Drug uptake
Outline: as §1

| SMILES | concentration at 4 h [nM] |
| --- | --- |
| CC(C)(C)c1cccc(CN[C@H]2C[S@+]([O-])C[C@@H](Cc3cc(F)c(N)c(OCC(F)(F)F)c3)[C@@H]2O)c1 | 800 |

Test system: not listed separately
Assay: Drug level in APP51/16 transgenic male mouse blood at 180 umol/kg, po after 4 hrs
Assay type: ADME, organism-based
Settings: whole blood, read-out: Drug uptake
Outline: as §1

| SMILES | concentration at 4 h [nM] |
| --- | --- |
| CC(C)(C)c1cccc(CN[C@H]2C[S@+]([O-])C[C@@H](Cc3cc(F)c(N)c(OC(C(F)(F)F)C(F)(F)F)c3)[C@@H]2O)c1 | 900 |
| CC(C)(C)c1cccc(CN[C@H]2C[S@+]([O-])C[C@@H](Cc3cc(F)c(N)c(OCC(F)(F)F)c3)[C@@H]2O)c1 | 6100 |

Test system: not listed separately
Assay: Clearance in mouse liver microsomes
Assay type: ADME, Microsome
Settings: read-out: CLH
Outline: (§2)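 Compounds incubated at 37 °C with human or mouse liver microsomes.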

| SMILES | microsomal CLint [µL/min/mg] |
| --- | --- |
| COC[C@@H](Oc1cc(C[C@@H]2C[S@@+]([O-])C[C@H](NCc3cc(C(C)(C)C)ccn3)[C@H]2O)cc(F)c1N)C(F)(F)F | 400 |
| COC[C@@H](Oc1cc(C[C@@H]2C[S@@+]([O-])C[C@H](NCc3cc(CC(C)(C)C)on3)[C@H]2O)cc(F)c1N)C(F)(F)F | 510 |
| COC[C@@H](Oc1cc(C[C@@H]2C[S@@+]([O-])C[C@H](NCc3cccc(OC(F)(F)F)c3)[C@H]2O)cc(F)c1N)C(F)(F)F | 180 |

Test system: not listed separately
Assay: Clearance in human liver microsomes
Assay type: ADME, Microsome
Settings: read-out: CLH
Outline: as §2

| SMILES | microsomal CLint [µL/min/mg] |
| --- | --- |
| COC[C@@H](Oc1cc(C[C@@H]2C[S@@+]([O-])C[C@H](NCc3cc(C(C)(C)C)ccn3)[C@H]2O)cc(F)c1N)C(F)(F)F | 140 |
| COC[C@@H](Oc1cc(C[C@@H]2C[S@@+]([O-])C[C@H](NCc3cc(CC(C)(C)C)on3)[C@H]2O)cc(F)c1N)C(F)(F)F | 580 |
| COC[C@@H](Oc1cc(C[C@@H]2C[S@@+]([O-])C[C@H](NCc3cccc(OC(F)(F)F)c3)[C@H]2O)cc(F)c1N)C(F)(F)F | 300 |

Test system: not listed separately
Assay: Bioavailability in mouse
Assay type: ADME, organism-based
Settings: in vivo

| SMILES | bioavailability [%] |
| --- | --- |
| CC(C)(C)c1cccc(CN[C@H]2C[S@+]([O-])C[C@@H](Cc3cc(F)c(N)c(OC(C(F)(F)F)C(F)(F)F)c3)[C@@H]2O)c1 | 14 |

Test system: not listed separately
Assay: Clearance in mouse
Assay type: ADME, organism-based
Settings: in vivo

| SMILES | clearance [mL/min/kg] |
| --- | --- |
| CC(C)(C)c1cccc(CN[C@H]2C[S@+]([O-])C[C@@H](Cc3cc(F)c(N)c(OC(C(F)(F)F)C(F)(F)F)c3)[C@@H]2O)c1 | 129 |

Test system: not listed separately
Assay: Lipophilicity, log P of the compound
Assay type: physicochemical
Settings: octanol/water

| SMILES | logP |
| --- | --- |
| COC[C@@H](Oc1cc(C[C@@H]2C[S@@+]([O-])C[C@H](NCc3cc(CC(C)(C)C)on3)[C@H]2O)cc(F)c1N)C(F)(F)F | 3.1 |
| COC[C@@H](Oc1cc(C[C@@H]2C[S@@+]([O-])C[C@H](NCc3cccc(OC(F)(F)F)c3)[C@H]2O)cc(F)c1N)C(F)(F)F | 3.7 |

Continued, values first:

| logP | SMILES |
| --- | --- |
| 3.5 | COC[C@@H](Oc1cc(C[C@@H]2C[S@@+]([O-])C[C@H](NCc3cc(C(C)(C)C)ccn3)[C@H]2O)cc(F)c1N)C(F)(F)F |
| 5.2 | CC(C)(C)c1cccc(CN[C@H]2C[S@+]([O-])C[C@@H](Cc3cc(F)c(N)c(OC(C(F)(F)F)C(F)(F)F)c3)[C@@H]2O)c1 |
| 4.3 | CC(C)(C)c1cccc(CN[C@H]2C[S@+]([O-])C[C@@H](Cc3cc(F)c(N)c(OCC(F)(F)F)c3)[C@@H]2O)c1 |

Test system: not listed separately
Assay: Dissociation constant, pKa of the compound
Assay type: physicochemical
Settings: not given
Outline: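 Measured by multi-wavelength UV spectroscopy across a linear pH gradient of 2–12 units.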

| SMILES | pKa |
| --- | --- |
| COC[C@@H](Oc1cc(C[C@@H]2C[S@@+]([O-])C[C@H](NCc3cc(CC(C)(C)C)on3)[C@H]2O)cc(F)c1N)C(F)(F)F | 4.9 |
| CC(C)(C)c1cccc(CN[C@H]2C[S@+]([O-])C[C@@H](Cc3cc(F)c(N)c(OC(C(F)(F)F)C(F)(F)F)c3)[C@@H]2O)c1 | 6.7 |

Test system: not listed separately
Assay: Apparent permeability of the compound in MDCK cells expressing human MDR1
Assay type: ADME, cell-based, Canis lupus familiaris
Settings: dog
Outline: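 Apparent permeability (Papp, […]) measured across MDR1-MDCK cell monolayers transfected with human MDR1.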

| SMILES | Papp [×10⁻⁶ cm/s] |
| --- | --- |
| COC[C@@H](Oc1cc(C[C@@H]2C[S@@+]([O-])C[C@H](NCc3cc(CC(C)(C)C)on3)[C@H]2O)cc(F)c1N)C(F)(F)F | 19 |
| COC[C@@H](Oc1cc(C[C@@H]2C[S@@+]([O-])C[C@H](NCc3cccc(OC(F)(F)F)c3)[C@H]2O)cc(F)c1N)C(F)(F)F | 31 |

Further lines, results first:

| Papp [×10⁻⁶ cm/s] | SMILES |
| --- | --- |
| 19 | COC[C@@H](Oc1cc(C[C@@H]2C[S@@+]([O-])C[C@H](NCc3cc(C(C)(C)C)ccn3)[C@H]2O)cc(F)c1N)C(F)(F)F |
| 18 | CC(C)(C)c1cccc(CN[C@H]2C[S@+]([O-])C[C@@H](Cc3cc(F)c(N)c(OC(C(F)(F)F)C(F)(F)F)c3)[C@@H]2O)c1 |
| 19 | CC(C)(C)c1cccc(CN[C@H]2C[S@+]([O-])C[C@@H](Cc3cc(F)c(N)c(OCC(F)(F)F)c3)[C@@H]2O)c1 |
